# Assay results collected from several papers.
# Lines come from different studies, so protocols differ.
# Rock2: Rho-associated protein kinase 2 (Rock2, Rattus norvegicus, UniProt Q62868)
# PTGS2: Prostaglandin G/H synthase 2 (PTGS2, Homo sapiens, UniProt P35354)
# DYRK3: Dual specificity tyrosine-phosphorylation-regulated kinase 3 (DYRK3, Homo sapiens, UniProt O43781)
# NUAK1: NUAK family SNF1-like kinase 1 (NUAK1, Homo sapiens, UniProt O60285)
# DYRK1B: Dual specificity tyrosine-phosphorylation-regulated kinase 1B (DYRK1B, Homo sapiens, UniProt Q9Y463)
# BRDT BD2: Bromodomain testis-specific protein, BD2 (BRDT, Homo sapiens, UniProt Q58F21)
Compound,target,assay,test system,conditions,endpoint,value
O=C(NCCCNc1nc(Nc2cccc(CN3CCOCC3)c2)ncc1C1CC1)C1CCC1,"Inhibitor of nuclear factor kappa-B kinase subunit epsilon (IKBKE, Homo sapiens, UniProt Q14164)","enzyme activity, inhibitor, radiometric",,1 µM,remaining activity,4%
Cc1ccc(NC(=O)c2ccc(C)c(C(F)(F)F)c2)cc1C#Cc1nn(C2CCC(O)CC2)c2ncnc(N)c12 (stereo not shown),Rock2,cell-free assay,,10 µM,remaining signal,85%
Cn1cc(C(=O)Nc2cccc(C(=O)O)c2)ccc1=O,"CREB-binding protein, bromodomain (CREBBP, Homo sapiens, UniProt Q92793)","thermal stability, DSF",,100 µM,ΔTm,1.9 °C
COc1ccc(-c2cc(=O)c3c(O)cc(O[C@@H]4O[C@H](CO)[C@@H](O)[C@H](O)[C@H]4O)cc3o2)cc1O,PTGS2,"enzyme activity, inhibitor",,0.98 µg/mL,inhibition,72.2%
O=C(O)c1ccc2c(c1)nc(Nc1ccc3ccccc3c1)c1ccncc12,DYRK3,"enzyme activity, inhibitor, radiometric",,1 µM,remaining activity,4%
CCOc1ccc2cc(-c3nn(CC4CCN(C)CC4)c4ncnc(N)c34)ccc2c1,"Calmodulin-domain protein kinase 1 (CDPK1, Toxoplasma gondii, UniProt Q9BJF5)","thermal stability, DSF",,20 µM,ΔTm,12.3 °C
N#Cc1cccc(Nc2nc3cc(C(=O)O)ccc3c3cnccc23)c1,DYRK3,"enzyme activity, inhibitor, radiometric",,1 µM,remaining activity,0%
CN(C)C1CCN(CC#Cc2nn(C3CCCC3)c3nc(NCc4ccccc4)ncc23)C1 (stereo not shown),NUAK1,"enzyme activity, inhibitor, FRET",,0.1 µM,inhibition,0%
O=C(O)c1ccc2c(c1)nc(Nc1ccc(Cl)cc1)c1ncncc12,DYRK1B,"enzyme activity, inhibitor, radiometric",,1 µM,remaining activity,80%
O=C(NCCCNc1nc(Nc2cccc(NC(=O)N3CCCC3)c2)ncc1C1CC1)C1CCC1,NUAK1,"enzyme activity, inhibitor, radiometric",,1 µM,remaining activity,51%
C=C[C@@]1(C)C=C2CC[C@@H]3[C@](C)(CCC[C@@]3(C)C(=O)O)[C@H]2CC1,PTGS2,"enzyme activity, inhibitor",,15.63 µg/mL,inhibition,85.3%
O=C(O)c1ccc2c(c1)nc(NCCc1cccc(F)c1)c1ccncc12,DYRK1B,"enzyme activity, inhibitor, radiometric",,1 µM,remaining activity,106%
Nc1ncnc2occ(-c3ccc(NC(=O)Nc4cc(C(F)(F)F)ccc4F)cc3)c12,"Mitogen-activated protein kinase kinase kinase 15 (MAP3K15, Homo sapiens, UniProt Q6ZN16)","cell-free assay, inhibitor",,20 µM,remaining signal,39%
NS(=O)(=O)c1ccc(Nc2nc(-c3ccc(F)cc3)c3ccccc3n2)cc1,BRDT BD2,"binding, competition with immobilised ligand",,1 µM,remaining binding,4%
O=c1cc(-c2ccc(O)cc2)oc2cc(O)cc(O)c12,PTGS2,"enzyme activity, inhibitor",,31.25 µg/mL,inhibition,100%
O=C(O)c1ccc2c(c1)nc(NCCc1cccc(Cl)c1)c1ccncc12,DYRK3,"enzyme activity, inhibitor, radiometric",,1 µM,remaining activity,5%
C[S+]([O-])c1ccc(-c2nc(-c3ccncc3)c(-c3ccc(F)cc3)[nH]2)cc1 (stereo not shown),"Transcription intermediary factor 1-beta (TRIM28, Homo sapiens, UniProt Q13263)","thermal stability, DSF",,10 µM,ΔTm,1.43 °C
COc1ccc2c(c1)c(CC(=O)O)c(C(F)(F)F)n2C(=O)c1ccc(Cl)cc1,PTGS2,"enzyme activity, inhibitor",,,kinact/KI,13000 M⁻¹ s⁻¹
Cc1cc2c(cc1N1C(=O)c3cccc4c(Cl)ccc(c34)C1=O)n(C)c(=O)n2C,BRDT BD2,"thermal stability, DSF",,10 µM,ΔTm,-1 °C
Cc1cnc(Nc2ccc(OCCN3CCCC3)cc2)nc1Nc1cccc(S(=O)(=O)NC(C)(C)C)c1,BRDT BD2,"thermal stability, DSF",,10 µM,ΔTm,2.69 °C
COC(=O)c1ccc(O)cc1,PTGS2,"enzyme activity, inhibitor",,0.98 µg/mL,inhibition,0%
O=C(O)c1ccc2c(c1)nc(Nc1ccccc1)c1ccncc12,DYRK3,"enzyme activity, inhibitor, radiometric",,1 µM,remaining activity,7%
O=C(O)c1ccc(O)cc1,PTGS2,"enzyme activity, inhibitor",,3.9 µg/mL,inhibition,61.1%
COc1cc(/C=C/C(=O)CC(=O)/C=C/c2ccc(O)c(OC)c2)ccc1O,Rock2,"enzyme activity, inhibitor",,1 µM,activity vs control,90%
O=C(O)c1ccc2c(c1)nc(Nc1ccc(F)c(Cl)c1)c1ccncc12,DYRK1B,"enzyme activity, inhibitor, radiometric",,1 µM,remaining activity,22%
CCN1CCN(Cc2ccc(NC(=O)c3ccc(C)c(Oc4ccnc5[nH]ccc45)c3)cc2C(F)(F)F)CC1,"Inositol-tetrakisphosphate 1-kinase (Homo sapiens, UniProt Q13572)","target engagement in cells, inhibitor, chemoproteomics",Huh-7,1 µM,inhibition,-10.6%
O=C(O)c1ccc2c(c1)nc(NCCc1ccccc1)c1ncncc12,DYRK1B,"enzyme activity, inhibitor, radiometric",,1 µM,remaining activity,123%
Oc1ccc(-c2nc(-c3ccncc3)c(-c3ccc(F)cc3)[nH]2)cc1,"Bromodomain and WD repeat-containing protein 1, BD2 (BRWD1, Homo sapiens, UniProt Q9NSI6)","thermal stability, DSF",,10 µM,ΔTm,-0.73 °C
